In paper PMC7978421 (Science Advances, 2021):

How the values were obtained:
hASF1A(1-156) = hASF1A(1-156) (Homo sapiens, UniProt Q9Y294); assay: Isothermal titration calorimetry; format: binding
15N hASF1A(1-156) = 15N hASF1A(1-156) (Homo sapiens, UniProt Q9Y294); assay: NMR 1H-15N SOFAST HMQC titration of 15N-hASF1A; format: binding
Procedure, shortened: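 Uniformly 15N-labelled hASF1A(1-156) (M9, 15NH4Cl) at 40 μM in 50 mM tris-HCl pH 7.5, 0.1 mM EDTA, DSS, NaN3, protease inhibitors, 10% D2O. Spectra at 293 or 298 K, 600 MHz, with stepwise test compound additions. Δδ = √(ΔHN² + (0.17ΔN)²), normalised to saturation maximum. Kd fitted against total compound concentration for nine residues shifting >0.07 ppm; mean ± SD reported.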

ASF1 = conditions: cited from earlier work
[1] = VP-ITC, 20°C, 50 mM tris-HCl pH 7.5, at least duplicate

Chain of hASF1A(1-156) (Q9Y294 1-156): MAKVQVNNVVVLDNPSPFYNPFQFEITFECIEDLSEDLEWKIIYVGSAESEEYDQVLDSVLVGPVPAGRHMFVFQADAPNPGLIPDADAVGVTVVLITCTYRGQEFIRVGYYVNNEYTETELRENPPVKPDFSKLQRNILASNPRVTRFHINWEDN
Chain of 15N hASF1A(1-156) (Q9Y294 1-156): as above

Molecule	Kd (hASF1A(1-156))	Affinities times lower than the P1 to P4 peptide series (hASF1A(1-156); ITC)	N (ITC stoichiometry) (hASF1A(1-156); [1])	ΔH (hASF1A(1-156); [1])	−TΔS (hASF1A(1-156); [1])	Kd (15N hASF1A(1-156))	Exchange regime upon 15N-ASF1 titration (15N hASF1A(1-156); NMR titration, chemical shift variation of hASF1A residues)	Affinity for ASF1 (ASF1)
CC[C@H](C)[C@H](NC(=O)[C@H](CCCNC(=N)N)NC(=O)NC[C@H](CCC(N)=O)NC(=O)NC[C@H](CC(C)C)NC(=O)NC[C@H](CCCNC(=N)N)NC(=O)NC[C@H](Cc1ccc2ccccc2c1)NC(=O)[C@H](CCCCN)NC(=O)[C@H](CCC(=O)O)NC(C)=O)C(=O)N[C@@H](C)C(N)=O [C2]	2.7 ± 0.6 µM	10 to 80 times	1.0 ± 0.1	-2.2 ± 0.1 kcal/mol	-4.8 ± 0.2 kcal/mol	4 ± 1 µM	fast exchange rate	–
ASTEEKWARLARRIAGAGGVTLDGFG [ip4]	–	–	–	–	–	–	–	low nanomolar range
